Each structure is given as a SMILES string. In brackets after ≈: the same amount, converted by molar mass. Activity calls are given as the source filed them. The rule behind the calls is not given here.

One data set has as its system HEK293-EBNA. In words: Inhibition of cynomolgus monkey recombinant 11beta-HSD-1 expressed in HEK293 EBNA cells using [3H]-cortisone and NADPH by scintillation proximity assay. Type of data set: cell-based. The following applies: Macaca fascicularis.
Data set [1] in a line: Solubility at pH 7.4. The following applies: buffer. Type of data set: physicochemical.
A short description of data set [2]: Stability in human microsomes assessed as parent compound remaining after 30 mins. Type of data set: ADME, Microsome. The following applies: read-out: Stability.
Data set [3] in a line: Stability in mouse microsomes assessed as parent compound remaining after 30 mins. Format: ADME, Microsome. The following applies: read-out: Stability.
Data set [4] can be described thus: Stability in […] monkey microsomes assessed as parent compound remaining after 30 mins. Format: ADME, Macaca fascicularis, Microsome. The following applies: read-out: Stability.
Data set [5] can be described thus: Stability in rat microsomes assessed as parent compound remaining after 30 mins. Format: ADME, Microsome. The following applies: read-out: Stability.
The nature of data set [6]: Tmax in Balb/C mouse at 3.5 mg/kg, po. Type of data set: ADME, organism-based. Also noted: dose 3.5 mg/kg, route oral. The conditions noted are these: in vivo. In short, it runs like this: (§1)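 Male Balb/C mice were given a single oral dose of 3.5 mpk in 0.5% methocel/0.1% Tween-80 in water.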
Data set [7] in a line: Cmax in Balb/C mouse at 3.5 mg/kg, po. The conditions noted are these: in vivo. Also noted: dose 3.5 mg/kg, route oral. Format: ADME, organism-based. In short, it runs like this:
as §1

Data set [8] can be described thus: AUC (0 to 8 hrs) in Balb/C mouse at 3.5 mg/kg, po. Type of data set: ADME, organism-based. Also noted: time < 8 hr, dose 3.5 mg/kg, route oral. The following applies: plasma. In short, it runs like this: as §1

Consider `Cc1cccn2c(C3(c4ccc(Cl)cc4)CC3)nnc12`, for which the inhibition result with HEK293-EBNA was “Active”.

`Clc1ccc(C2(c3nnc4c(OC5CCC5)cccn34)CC2)cc1`: in the data set with HEK293-EBNA, the inhibition entry is “Active”.

Turning to `Clc1ccc(C2(c3nnc4c(C5CC5)cccn34)CC2)cc1`, the concentration in solution in data set [1] (solubility) came to 76 µg/mL (≈ 245 µM). Moreover, the remaining at 0.5 h in data set [2], in [3], in [4] and in data set [5] was 100% throughout. The Tmax in data set [6] came to 1 h. For the same compound, in [7], the Cmax worked out at 2500 nM. For the same compound, the AUC(0-t) at 8 h in [8] came out at 5.6 µM·h. In addition, in the data set on HEK293-EBNA, the inhibition entry is “Active”.

For the compound `Clc1ccc(C2(c3nnc4c(C5CCC5)cccn34)CC2)cc1`, the inhibition result in the data set on HEK293-EBNA is “Active”.

Take `Clc1ccc(C2(c3nnc4c(OC5CCOCC5)cccn34)CC2)cc1`: in the data set on HEK293-EBNA, the inhibition result was “Active”.

`Clc1ccc(C2(c3nnc4c(OCC5CC5)cccn34)CC2)cc1`: in the data set with HEK293-EBNA, the inhibition entry is “Active”.

For the compound `Clc1ccc(C2(c3nnc4c(OC5CCCCC5)cccn34)CC2)cc1`, the inhibition entry in the data set with HEK293-EBNA is “inactive”.

As to `CC(C)c1cccn2c(C3(c4ccc(Cl)cc4)CC3)nnc12`, the inhibition result with HEK293-EBNA was “Active”.

These data come from ChEMBL document CHEMBL3351978, “Optimization of 1,2,4-Triazolopyridines as Inhibitors of Human 11β-Hydroxysteroid Dehydrogenase Type 1 (11β-HSD-1)” (ACS Med Chem Lett, 2014).
